The text below walks through data of ChEMBL document CHEMBL4732207, “Design, Synthesis and Structure-Activity Relationship Studies of Glycosylated Derivatives of Marine Natural Product Lamellarin D” (Eur J Med Chem, 2021).

≈ marks a conversion by molar mass, not a printed value. Calls of active or inactive are those of the source. The rule behind the calls is not given here. Bounds are passed on as bounds.

Data set [1] has as its system MDA-MB-231. The data set is described as follows: Cytotoxicity against human MDA-MB-231 cells assessed as reduction in cell viability incubated for 72 hrs by MTT assay. It counts as functional, cell-based. To be noted: MDA-MB-231, 72 h. In short, it runs like this:
(§1)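 Cells resuspended in DMEM plus 10% FBS and seeded at 5 000 cells/well. They were incubated overnight at 37 °C in 5% CO2, then exposed to serial dilutions for 72 h at 37 °C. Medium was replaced with fresh medium containing 0.5 mg/mL MTT for 4 h, formazan dissolved in DMSO, and A540 read. Proliferation = A540 treated/control ×100%. IC50 is the concentration inhibiting proliferation by 50%.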

The test system of data set [2] is HGC-27. The data set is described as follows: Cytotoxicity against human HGC-27 cells assessed as reduction in cell viability incubated for 72 hrs by MTT assay. The format is functional, cell-based. To be noted: HGC-27, 72 h. In short, it runs like this:
as §1

Data set [3] has as its system A549. The data set is described as follows: Cytotoxicity against human A549 cells assessed as reduction in cell viability incubated for 72 hrs by MTT assay. It counts as functional, cell-based. To be noted: A549, 72 h. In short, it runs like this:
as §1
A general note: Formazan colour is commonly taken as a measure of viable cells.

The subject of data set [4] is HCT-116. The data set is described as follows: Cytotoxicity against human HCT-116 cells assessed as reduction in cell viability incubated for 72 hrs by MTT assay. It counts as functional, cell-based. To be noted: HCT-116, 72 h. Put shortly:
as §1

Data set [5] relates to HepG2. The data set is described as follows: Cytotoxicity against human HepG2 cells assessed as reduction in cell viability incubated for 72 hrs by MTT assay. The format is functional, cell-based. To be noted: HepG2, 72 h. Put shortly: as §1
The target of data set [6] is T1, DNA topoisomerase 1 (Homo sapiens) (UniProt P11387).
T1 sequence (whole entry): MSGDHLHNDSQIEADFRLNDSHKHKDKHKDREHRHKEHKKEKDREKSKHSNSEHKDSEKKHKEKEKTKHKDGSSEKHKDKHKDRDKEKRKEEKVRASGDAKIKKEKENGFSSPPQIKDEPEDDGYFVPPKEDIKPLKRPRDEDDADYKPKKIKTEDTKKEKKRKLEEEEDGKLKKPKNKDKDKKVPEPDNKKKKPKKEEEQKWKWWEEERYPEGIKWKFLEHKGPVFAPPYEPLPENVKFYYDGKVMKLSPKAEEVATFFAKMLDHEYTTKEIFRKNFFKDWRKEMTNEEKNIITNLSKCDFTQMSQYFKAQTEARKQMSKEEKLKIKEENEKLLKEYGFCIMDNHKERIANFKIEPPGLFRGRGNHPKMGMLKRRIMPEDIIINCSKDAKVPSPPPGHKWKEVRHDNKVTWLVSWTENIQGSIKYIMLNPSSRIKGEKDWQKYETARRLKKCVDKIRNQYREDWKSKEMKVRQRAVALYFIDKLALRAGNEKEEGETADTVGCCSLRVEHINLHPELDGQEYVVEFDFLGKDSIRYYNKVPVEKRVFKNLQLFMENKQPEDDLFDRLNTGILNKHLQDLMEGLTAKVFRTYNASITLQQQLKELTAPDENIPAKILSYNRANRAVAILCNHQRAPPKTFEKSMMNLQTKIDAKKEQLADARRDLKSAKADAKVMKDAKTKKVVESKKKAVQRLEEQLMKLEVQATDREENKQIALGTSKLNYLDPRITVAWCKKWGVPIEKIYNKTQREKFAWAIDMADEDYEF
The data set is described as follows: Inhibition of topoisomerase 1 (unknown origin) assessed as reduction in relaxation of supercoiled plasmid pBR322 DNA at 10 uM incubated for 30 mins by agarose gel electrophoresis. Put shortly:
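Reaction mix held 10X Topo I buffer, supercoiled pBR322 (250 ng), Topo I (2 U) and compound at 10 µM, incubated 37 °C for 30 min. Stopped with 10% SDS, then proteinase K digestion for 30 min. Products run on 1% agarose without stain, post-stained with 4s Green for 50 min and imaged under UV. Read-out is loss of relaxation.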

Data set [7] has as its system MDA-MB-231. The data set is described as follows: Induction of cell cycle arrest in human MDA-MB-231 cells assessed as increase in accumulation of G2/M phase incubated for 24 hrs by PI staining based flow cytometry analysis. To be noted: dose 10-50 nM. It counts as functional. In short, it runs like this:
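MDA-MB-231 cells (5 × 10^5) seeded in six-well plates, cultured overnight at 37 °C, then treated at 10, 20 or 50 nM for 24 h. Lamellarin D was the positive control at 20 and 50 nM. Cells were trypsinized, washed twice in PBS and fixed in 70% ethanol overnight at −20 °C. After washing, cells were stained with propidium iodide. Phase distribution was read by flow cytometry.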

Data set [8] is described as follows: Aqueous solubility of compound in deionized water by HPLC-HRMS analysis. The format is physicochemical. To be noted: buffer.
In data set [9] the test system is MDA-MB-231. The data set is described as follows: Induction of apoptosis in human MDA-MB-231 cells at 50 nM incubated for 24 hrs by annexin-V-FITC and PI staining based flow cytometry analysis. The format is functional, cell-based. (In general: In flow cytometry, cells or beads pass a laser one at a time.)

In general, IC50 refers to the concentration that inhibits the measured activity by half. In general, solubility refers to how much of the substance goes into solution per volume. Read a low solubility as a poorly soluble substance. On to `COc1cc(-c2c3c4cc(OC)c(O)cc4oc(=O)c3n3ccc4cc(O)c(OC)cc4c23)ccc1O` [LAMELLARIN D], for which the IC50 in data set [1] amounted to 31 nM; in data set [2] it was 236 nM; in data set [3], 4 nM; in data set [4] it was 25 nM; in [5], 88 nM. Also, the inhibition result in data set [6] is “Active”. Further, the Activity entry in [7] was “Dose-dependent effect”. Further, the solubility in [8] is 0.56 nM (≈ 0.28 ng/mL).

For `COc1cc(-c2c3c4cc(OC)c(O[C@@H]5O[C@H](CO)[C@@H](O)[C@H](O)[C@H]5O)cc4oc(=O)c3n3ccc4cc(O)c(OC)cc4c23)ccc1O`, the IC50 in [1] amounted to 34 nM; in [2], 162 nM; in [3], 3 nM; in data set [4], 10 nM; in data set [5], 15 nM. Also, the Activity result in data set [7] was “Dose-dependent effect”. In data set [9], the result was Active. Besides, in data set [8], the solubility is 2 nM (≈ 1.32 ng/mL).

For `COc1cc2c(cc1O)oc(=O)c1c2c(-c2ccc(O[C@@H]3O[C@H](CO)[C@@H](O)[C@H](O)[C@H]3O)c(OC)c2)c2c3cc(OC)c(O[C@@H]4O[C@H](CO)[C@@H](O)[C@H](O)[C@H]4O)cc3ccn21`, the IC50 in data set [1] is 13300 nM; in data set [2], 27100 nM; in data set [3] it was 13700 nM; in [4], 5280 nM; in [5], 40100 nM. Moreover, in [6], the inhibition entry is “Active”. Further, the solubility in [8] worked out at 96.75 nM (≈ 79.7 ng/mL).

In the case of `COc1cc(-c2c3c4cc(OC)c(O)cc4oc(=O)c3n3ccc4cc(O[C@H]5O[C@H](CO)[C@@H](O)[C@H](O)[C@@H]5O)c(OC)cc4c23)ccc1O`, the IC50 in [1] was determined as 1990 nM; in data set [2], 219 nM; in [3], 3240 nM; in data set [4], 1420 nM; in data set [5], 3880 nM. The solubility in [8] came out at 0.23 nM (≈ 0.152 ng/mL).

As for `COc1cc2c(cc1O)oc(=O)c1c2c(-c2ccc(O[C@@H]3O[C@H](CO)[C@@H](O)[C@H]3O)c(OC)c2)c2c3cc(OC)c(O)cc3ccn21`, the IC50 in data set [1] came to 2110 nM; in data set [2], 224 nM; in data set [3], 659 nM; in data set [4], 614 nM; in [5], 332 nM.

On to `COc1cc2c(cc1O)oc(=O)c1c2c(-c2ccc(O[C@@H]3O[C@H](CO)[C@@H](O)[C@H](O)[C@H]3O)c(OC)c2)c2c3cc(OC)c(O)cc3ccn21`, for which the IC50 in data set [1] is over 50000 nM; in [2] it was over 50000 nM; in [3], over 50000 nM; in [4], 26200 nM; in [5], 42900 nM. Besides, in data set [6], the inhibition entry is “Active”. This molecule also gave a solubility in data set [8] of 0.41 nM (≈ 0.271 ng/mL).

As to `COc1cc(-c2c3c4cc(OC)c(O[C@@H]5O[C@H](CO)[C@@H](O)[C@H]5O)cc4oc(=O)c3n3ccc4cc(O)c(OC)cc4c23)ccc1O`, the IC50 stood at 2690 nM in data set [1]; 862 nM in data set [2]; 2860 nM in data set [3]; 1160 nM in [4]; 627 nM in data set [5].

For the molecule `COc1cc(-c2c3c4cc(OC)c(O)cc4oc(=O)c3n3ccc4cc(O[C@@H]5O[C@H](CO)[C@H](O)[C@H](O)[C@H]5O)c(OC)cc4c23)ccc1O`, the IC50 in [1] is 18 nM; in data set [2] it was 114 nM; in data set [3] it was 13 nM; in data set [4], 37 nM; in [5], 48 nM. In data set [8], the solubility was found to be 235.82 nM (≈ 156 ng/mL).

`COc1cc(-c2c3c4cc(OC)c(O[C@@H]5O[C@H](CO)[C@H](O)[C@H](O)[C@H]5O)cc4oc(=O)c3n3ccc4cc(O)c(OC)cc4c23)ccc1O`: the IC50 stood at 25 nM in data set [1]; 90 nM in data set [2]; 20 nM in [3]; 18 nM in data set [4]; 58 nM in [5]. This molecule also yielded a solubility in [8] of 0.12 nM (≈ 0.0794 ng/mL).

Take `COc1cc(-c2c3c4cc(OC)c(O)cc4oc(=O)c3n3ccc4cc(O[C@@H]5O[C@H](CO)[C@@H](O)[C@H](O)[C@H]5O)c(OC)cc4c23)ccc1O`: the IC50 in data set [1] was 32 nM; in [2], 114 nM; in data set [3], 47 nM; in data set [4], 14 nM; in data set [5], 24 nM. In data set [8], the solubility was 257.78 nM (≈ 171 ng/mL).

Take `COc1cc2c(cc1O)oc(=O)c1c2c(-c2ccc(O[C@@H]3O[C@H](CO)[C@H](O)[C@H](O)[C@H]3O)c(OC)c2)c2c3cc(OC)c(O)cc3ccn21`: the IC50 in data set [1] is over 50000 nM; in data set [2] it was 16600 nM; in data set [3] it was over 50000 nM; in [4] it was 13700 nM; in data set [5], over 50000 nM. Besides, the inhibition result in [6] is “Active”. Moreover, in [8], the solubility turned out to be 0.49 nM (≈ 0.324 ng/mL).

As to `COc1cc2c(ccn3c2c(-c2ccc(O[C@@H]4O[C@H](CO)[C@@H](O)[C@H](O)[C@H]4O)c(OC)c2)c2c4cc(OC)c(O[C@@H]5O[C@H](CO)[C@@H](O)[C@H](O)[C@H]5O)cc4oc(=O)c23)cc1O`, the IC50 in data set [1] is 7370 nM; in data set [2], 7220 nM; in data set [3] it was 16400 nM; in data set [4] it was 6770 nM; in data set [5] it was 28800 nM. The inhibition entry in data set [6] is “Active”. For the same molecule, the solubility in [8] is reported as 257.55 nM (≈ 212 ng/mL).

With `COc1cc(-c2c3c4cc(OC)c(O[C@@H]5O[C@H](CO)[C@@H](O)[C@H](O)[C@H]5O)cc4oc(=O)c3n3ccc4cc(O[C@@H]5O[C@H](CO)[C@@H](O)[C@H](O)[C@H]5O)c(OC)cc4c23)ccc1O`, the IC50 was 36 nM in data set [1]; 74 nM in data set [2]; 26 nM in data set [3]; 40 nM in [4]; 118 nM in data set [5]. In data set [8], this molecule showed a solubility of 182.31 nM (≈ 150 ng/mL).

In the case of `COc1cc2c(cc1O)oc(=O)c1c2c(-c2ccc(O[C@H]3O[C@H](CO)[C@@H](O)[C@H](O)[C@@H]3O)c(OC)c2)c2c3cc(OC)c(O)cc3ccn21`, the IC50 is over 50000 nM in data set [1]; 31300 nM in data set [2]; over 50000 nM in data set [3]; over 50000 nM in [4]; over 50000 nM in [5]. Further, the inhibition result in [6] was “Active”. The molecule also returned a solubility in [8] of 0.14 nM (≈ 0.0926 ng/mL).

As to `COc1cc(-c2c3c4cc(OC)c(O)cc4oc(=O)c3n3ccc4cc(O[C@@H]5O[C@H](CO)[C@@H](O)[C@H]5O)c(OC)cc4c23)ccc1O`, the IC50 in data set [1] is 5080 nM; in [2] it was 1240 nM; in data set [3], 4120 nM; in [4] it was 1280 nM; in [5], 937 nM.

On to `COc1cc(-c2c3c4cc(OC)c(O[C@H]5O[C@H](CO)[C@@H](O)[C@H](O)[C@@H]5O)cc4oc(=O)c3n3ccc4cc(O)c(OC)cc4c23)ccc1O`, for which the IC50 was found to be 316 nM in data set [1]; 137 nM in data set [2]; 374 nM in data set [3]; 206 nM in data set [4]; 570 nM in data set [5]. Besides, the solubility in data set [8] is recorded as 0.37 nM (≈ 0.245 ng/mL).
